Assay outcomes from PubChem.
Rows were chosen to be rich in hits. Some 3.4% of all compounds tested hit in one or more screens of this group.
MEKK3 PB1 HTS = raises or lowers MEK5 binding to the human MEKK3 PB1 domain | Q99759 | bead-based flow cytometry, Alexa488-MEK5 binding to MEKK3; actives lie on both sides; 0 = blocked by unlabeled MEK5, 100 = vehicle | binding response (% of control), % at 10 µM | 290,000 compounds, 1.4% hits;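 active means binding response more than 3 SD above or below the average of its plate-row segment, actives on both sides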;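 further: Alexa488 bead fluorescence after subtracting the streptavidin-only scavenger bead signal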
Target sequence (Q99759 whole entry, looked up, the tested form may be a part): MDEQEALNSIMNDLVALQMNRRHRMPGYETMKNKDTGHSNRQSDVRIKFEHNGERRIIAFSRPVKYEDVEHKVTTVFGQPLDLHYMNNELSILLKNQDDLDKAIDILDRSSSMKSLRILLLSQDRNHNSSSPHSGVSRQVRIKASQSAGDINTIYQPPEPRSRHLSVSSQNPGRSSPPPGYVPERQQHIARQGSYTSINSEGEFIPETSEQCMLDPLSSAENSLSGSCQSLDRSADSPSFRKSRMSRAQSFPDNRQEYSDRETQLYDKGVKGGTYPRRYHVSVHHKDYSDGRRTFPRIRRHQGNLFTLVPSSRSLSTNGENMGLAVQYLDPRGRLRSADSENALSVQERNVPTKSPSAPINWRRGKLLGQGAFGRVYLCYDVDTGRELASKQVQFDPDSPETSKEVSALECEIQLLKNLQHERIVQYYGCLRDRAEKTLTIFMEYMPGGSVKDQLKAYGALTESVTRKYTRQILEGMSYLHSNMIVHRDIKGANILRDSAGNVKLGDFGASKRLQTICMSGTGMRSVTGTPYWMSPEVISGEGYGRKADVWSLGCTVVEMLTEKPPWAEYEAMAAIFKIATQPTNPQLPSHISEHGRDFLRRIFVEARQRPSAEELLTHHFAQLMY
MEKK2wt PB1 HTS = raises or lowers MEK5 binding to wildtype human MEKK2 PB1 domain. Q9Y2U5. bead flow cytometry, Alexa488-MEK5 binding to MEKK2 WT; actives lie on both sides. binding response (% of control), % at 10 µM. 290,000 compounds, 1.1% hits. AID 1531; in the data active means binding response below about 67% or above about 130%
VIM-2 inhibitor = blocks Pseudomonas aeruginosa VIM-2 metallo-beta-lactamase. purified VIM-2, nitrocefin hydrolysis, epi-absorbance fluorescence. inhibition, % at 5.6 µM. 290,000 compounds, 0.89% hits. AID 1527;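 active means inhibition above the mean of all tested compounds plus 3 SD, cutoff set per screening run, cut at about 7.5% in these data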;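 further: red hydrolysis product quenches plate fluorescence so inhibitors raise well fluorescence; 0% = enzyme with DMSO and 100% = DMSO without enzyme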
IMP-1 inh = inhibitors of Pseudomonas aeruginosa IMP-1 metallo-beta-lactamase | purified IMP-1, nitrocefin hydrolysis, epi-absorbance fluorescence | inhibition, % at 5.6 µM | 290,000 compounds, 0.45% hits;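 active means inhibition above the mean plus 3 SD of all compounds in the same screening run, cut at about 4.5% in these data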;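 further: 0% = IMP-1 with DMSO and 100% = DMSO wells lacking enzyme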
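System: Purified IMP-1 | Read-out basis: Percent enzyme inhibition | Controls: IMP-1 with DMSO as 0%, enzyme-free DMSO as 100% | Replicates: One well per compound | Doses: 5.6 µM nominal single concentration | Detection: Epi-absorbance fluorescence, 480 nm excitation, 530 nm emission | Incubation: 25 °C, 15 min preincubation, 25 min reaction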
MEKK2mut PB1 HTS = signal of MEK5 binding to mutant human MEKK2 PB1 domain | 290,000 compounds, 0.35% hits | percent response, % at 10 µM | AID 1530 | bead flow cytometry, Alexa488-MEK5 binding to MEKK2 mutant; in the data active means percent response above about 24%, passing the limit was not always enough
MEKK2wt confirm = raises or lowers MEK5 binding to wildtype human MEKK2, retest; bead flow cytometry, Alexa488-MEK5 binding to MEKK2 WT; actives lie on both sides; 5,900 compounds, 2.4% hits; binding response (% of control), % at 10 µM; shares compounds with MEKK3 PB1 HTS; in the data active means binding response below about 16% or above about 210%; inactive means in between
MEKK2mut confirm = signal of MEK5 binding to mutant human MEKK2, retest | shares compounds with MEKK3 PB1 HTS | bead flow cytometry, Alexa488-MEK5 binding to MEKK2 mutant | percent response, % at 10 µM | 5,900 compounds, 2% hits; in the data active means percent response mostly above about 71%, no sharp cut-off; inactive means mostly below about 38%;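 further: higher means compound restores mutant binding toward wildtype level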
MEKK3 confirm = MEKK3-MEK5 PB1 inhibition, single concentration confirmation. shares compounds with MEKK3 PB1 HTS. binding response (% of control), % at 10 µM. bead flow cytometry, Alexa488-MEK5 binding to MEKK3; hits give low values. 5,900 compounds, 1.8% hits. AID 1894;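 active means binding response below 72% of control, or above a set upper limit, though filed actives all read lower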;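 further: 100% = DMSO only wells and 0% = binding blocked by excess unlabeled MEK5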
* hit, by the source's call; [ ] = another dose, or the depositor's remark.

For COc1ccc(S(=O)(=O)N(CCC(N)=O)Cc2ccco2)cc1OC the results were MEKK3 PB1 HTS 50.0*[inhibitor], MEKK2wt PB1 HTS 54.0, VIM-2 inhibitor 0.9, IMP-1 inh -1.9, MEKK2mut PB1 HTS -21.0, MEKK2wt confirm 104.0, MEKK2mut confirm 2.0 and MEKK3 confirm 103.0.
N#C/C(=C/c1ccc(N2CCCCC2)o1)C(=O)Nc1ccc2ccccc2c1 was read as MEKK3 PB1 HTS 148.0*, MEKK2wt PB1 HTS 210.0*, VIM-2 inhibitor -2.3, IMP-1 inh 3.6, MEKK2mut PB1 HTS 206.0*, MEKK2wt confirm 89.0, MEKK2mut confirm -30.0 and MEKK3 confirm 92.0.
`CC(C)(C)c1ccc(OCC(O)CN(CCO)CC(O)Cn2ccc3ccccc32)cc1` (stereo not drawn) gave MEKK3 PB1 HTS 133.0*, MEKK2wt PB1 HTS 106.0, VIM-2 inhibitor -2.5, IMP-1 inh -3.7, MEKK2mut PB1 HTS 0.0, MEKK2wt confirm 115.0, MEKK2mut confirm 5.0 and MEKK3 confirm 103.0.
CCn1ccnc1CN(C)Cc1cn(-c2ccc(C)cc2)nc1-c1cccc(C)c1 was read as MEKK3 PB1 HTS 107.0, MEKK2wt PB1 HTS 138.0*, VIM-2 inhibitor -5.3, IMP-1 inh -3.4, MEKK2mut PB1 HTS -3.0, MEKK2wt confirm 124.0, MEKK2mut confirm 11.0 and MEKK3 confirm 103.0.
COc1ccccc1C(=O)NNC(=O)C1CC=CCC1 (stereo not drawn) was read as MEKK3 PB1 HTS 25.0*[inhibitor], MEKK2wt PB1 HTS 38.0*[inhibitor], VIM-2 inhibitor -0.3, IMP-1 inh 0.7, MEKK2mut PB1 HTS -20.0, MEKK2wt confirm 103.0, MEKK2mut confirm 1.0 and MEKK3 confirm 102.0.
COc1ccc(S(=O)(=O)N(Cc2ccc(OC)c(OC)c2)Cc2ccco2)cc1 was read as MEKK3 PB1 HTS 93.0, MEKK2wt PB1 HTS 96.0, VIM-2 inhibitor -3.1, IMP-1 inh -3.3 and MEKK2mut PB1 HTS -4.0.
Screening Cc1nccn1-c1ncnc2sc3c(c12)CCCC3 returned MEKK3 PB1 HTS 86.0, MEKK2wt PB1 HTS 87.0, VIM-2 inhibitor 2.6, IMP-1 inh -4.3 and MEKK2mut PB1 HTS -11.0.
`CCNCC(=O)N1c2ccccc2CCc2ccc(NC(=O)OC(C)C)cc21` gave MEKK3 PB1 HTS 106.0, MEKK2wt PB1 HTS 137.0*, VIM-2 inhibitor -0.4, IMP-1 inh -2.4, MEKK2mut PB1 HTS 7.0, MEKK2wt confirm 127.0, MEKK2mut confirm 18.0 and MEKK3 confirm 106.0.
Screening COc1ccc(N2C(=O)/C(=C/c3ccc([N+](=O)[O-])cc3)C=C2c2ccccc2)cc1 returned MEKK3 PB1 HTS 76.0*[inhibitor], MEKK2wt PB1 HTS -10.0*, VIM-2 inhibitor -2.8, IMP-1 inh -3.4, MEKK2mut PB1 HTS -6.0, MEKK2wt confirm 88.0, MEKK2mut confirm -5.0 and MEKK3 confirm 91.0.
COc1ccc(CC(=O)Nc2ccc(S(=O)(=O)Nc3nc(C)cc(C)n3)cc2)cc1 was read as MEKK3 PB1 HTS 101.0, MEKK2wt PB1 HTS 100.0, VIM-2 inhibitor -2.3, IMP-1 inh 0.6 and MEKK2mut PB1 HTS 3.0.
`COC(=O)c1c(-c2ccc(C(C)(C)C)cc2)csc1NC(=O)C1C2CCC(O2)C1C(=O)O` (stereo not drawn) gave MEKK3 PB1 HTS 75.0*[inhibitor], MEKK2wt PB1 HTS 92.0, VIM-2 inhibitor -3.3, IMP-1 inh -1.6, MEKK2mut PB1 HTS -1.0, MEKK2wt confirm 99.0, MEKK2mut confirm -1.0 and MEKK3 confirm 105.0.
CCNCC(=O)N1c2ccccc2CCc2ccc(NC(C)=O)cc21 was read as MEKK3 PB1 HTS 93.0, MEKK2wt PB1 HTS 102.0, VIM-2 inhibitor 1.9, IMP-1 inh 1.2 and MEKK2mut PB1 HTS -3.0.
Screening O=C1[C@@H]2[C@@H]3C[C@@H]([C@H]4ON=C(c5ccc(Cl)cc5Cl)[C@@H]34)[C@@H]2C(=O)N1C1CCCCC1 returned MEKK3 PB1 HTS 144.0*, MEKK2wt PB1 HTS 106.0, VIM-2 inhibitor -2.9, IMP-1 inh -3.1, MEKK2mut PB1 HTS 3.0, MEKK2wt confirm 96.0, MEKK2mut confirm -5.0 and MEKK3 confirm 98.0.
Screening Cc1ccc(NC(=O)CSc2nnc(C3CC3)n2N)cc1S(=O)(=O)N1CCOCC1 returned MEKK3 PB1 HTS 95.0, MEKK2wt PB1 HTS 94.0, VIM-2 inhibitor 0.6, IMP-1 inh -0.3 and MEKK2mut PB1 HTS -11.0.
NC(N)=N/N=C/c1ccc(OCc2ccc(Cl)cc2)cc1 was read as MEKK3 PB1 HTS 96.0, MEKK2wt PB1 HTS 183.0*, VIM-2 inhibitor 1.3, IMP-1 inh -0.5, MEKK2mut PB1 HTS 29.0*, MEKK2wt confirm 205.0, MEKK2mut confirm 56.0 and MEKK3 confirm 106.0.
For COc1ccc2c(c1)c(C(=O)N/N=C/c1ccc(Cl)cc1)c(C)n2C the results were MEKK3 PB1 HTS 98.0, MEKK2wt PB1 HTS 95.0, VIM-2 inhibitor -2.5, IMP-1 inh -3.5 and MEKK2mut PB1 HTS -2.0.
CC(C)CNC(=O)COc1ccc2c3c(c(=O)oc2c1)CCC3 was read as MEKK3 PB1 HTS 100.0, MEKK2wt PB1 HTS 98.0, VIM-2 inhibitor 4.1, IMP-1 inh -1.8 and MEKK2mut PB1 HTS -1.0.
`Nc1ccc(Oc2ccc(Br)cc2)cc1` gave MEKK3 PB1 HTS 72.0*[inhibitor], MEKK2wt PB1 HTS 97.0, VIM-2 inhibitor -0.3, IMP-1 inh -1.2, MEKK2mut PB1 HTS -1.0, MEKK2wt confirm 104.0, MEKK2mut confirm 4.0 and MEKK3 confirm 103.0.
Cc1ccc([N+](=O)[O-])c(OCCCN2CCCCCC2)c1 was read as MEKK3 PB1 HTS 99.0, MEKK2wt PB1 HTS 169.0*, VIM-2 inhibitor -2.3, IMP-1 inh -1.9, MEKK2mut PB1 HTS 66.0*, MEKK2wt confirm 130.0, MEKK2mut confirm 16.0 and MEKK3 confirm 104.0.
`CCOc1cccc(OCCOc2ccccc2[N+](=O)[O-])c1` gave MEKK3 PB1 HTS 111.0, MEKK2wt PB1 HTS 105.0, VIM-2 inhibitor -2.6, IMP-1 inh -2.0 and MEKK2mut PB1 HTS -1.0.
For CN(C)CC(C)(C)CNC(=S)NCc1ccc2c(c1)OCO2 the results were MEKK3 PB1 HTS 128.0*, MEKK2wt PB1 HTS 104.0, VIM-2 inhibitor -1.4, IMP-1 inh -4.2, MEKK2mut PB1 HTS 3.0, MEKK2wt confirm 99.0, MEKK2mut confirm 3.0 and MEKK3 confirm 106.0.
For CCc1nc(NCCO)c(C#N)c2c1CSC(C)(C)C2 the results were MEKK3 PB1 HTS 50.0*[inhibitor], MEKK2wt PB1 HTS 61.0, VIM-2 inhibitor 1.6, IMP-1 inh 1.3, MEKK2mut PB1 HTS -18.0, MEKK2wt confirm 103.0, MEKK2mut confirm 4.0 and MEKK3 confirm 104.0.
CC(=O)Nc1ccc(NC(=O)CCC(=O)NCCO)cc1 was read as MEKK3 PB1 HTS 101.0, MEKK2wt PB1 HTS 103.0, VIM-2 inhibitor -1.6, IMP-1 inh -0.5 and MEKK2mut PB1 HTS 4.0.
